We go through two compounds from ChEMBL document CHEMBL4402600, “Discovery of a Dual Tubulin Polymerization and Cell Division Cycle 20 Homologue Inhibitor via Structural Modification on Apcin” (J Med Chem, 2020).

One may read the IC50 as the concentration that gives 50% inhibition. One may read the Kd as the equilibrium constant for the complex coming apart.

Assay [1] relates to HepG2. In words: Inhibition of mitotic exit in human HepG2 cells assessed as increase in nuclear phosphohistone H3 levels incubated for 48 hrs by immunofluorescence assay. It counts as functional, cell-based. The method, boiled down:
(§1)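 HepG2 seeded at 4×10³/well, overnight adhesion, treated 48 h. Fixed 15 min in 4% formaldehyde, permeabilized with Triton X-100, BSA-blocked, anti-phospho-histone H3 (Ser10) at 4°C overnight, fluorescent anti-rabbit secondary, DAPI counterstain. Fluorescence read relative to DMSO control; PHH3-positive cells counted in random fields as % of total. At least two experiments.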

In assay [2] the test system is HepG2. In words: Induction of apoptosis in human HepG2 cells assessed as early apoptotic cells level at 100 uM incubated for 24 hrs by Annexin V-FITC/PI staining based flow cytometry (reference value: 4.02%). The format is functional.
In a further assay the test system is Caov-3 cell line. In words: Cytotoxicity in human Caov3 cells assessed as reduction in cell viability incubated for 48 hrs by MTT assay. It counts as functional, cell-based. Particulars: Caov-3, 48 h. The method, boiled down: (§2)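 Cells grown at 37°C, 5% CO₂ (HepG2, OVCAR-3, Caov-3 in DMEM + 10% FBS; A549, HeLa, A375, MCF-7 in RPMI 1640 + 10% FBS). Seeded at 4-5×10³/well in triplicate, adhered overnight, exposed to 0.03–300 μM (DMSO <0.1%) for 48 h. MTT added for 4 h, formazan dissolved in DMSO, absorbance read. IC50 from dose–response curves, mean ± SD of at least three independent experiments.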

For assay [3], the system named is HepG2. In words: Induction of apoptosis in human HepG2 cells assessed as necrotic cells level at 300 uM incubated for 24 hrs by Annexin V-FITC/PI staining based flow cytometry (reference value: 1.48%). It counts as functional. (In flow cytometry, cells or beads pass a laser one at a time.)
In assay [4] the target is T1, Cell division cycle protein 20 homolog (Homo sapiens, UniProt Q12834). In words: Binding affinity to CDC20 (unknown origin) by SPR analysis. The essentials: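 Recombinant human Cdc20 (>95% pure) coupled by EDC/NHS to an acid-coupling chip; PBS pH 7.4 running buffer. Compounds injected as a gradient dilution series starting at 200 μM, 120-140 s association, 160 s dissociation. Steady-state values plotted against concentration; K_D from a one-to-one / single-site model.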
(In general: Surface plasmon resonance follows binding to a sensor surface in real time, without labels.)

Assay [5] relates to HepG2. Briefly: Induction of apoptosis in human HepG2 cells assessed as viable cells level at 300 uM incubated for 24 hrs by Annexin V-FITC/PI staining based flow cytometry (reference value: 89.38%). The format is functional.
Assay [6] relates to HepG2. Briefly: Induction of apoptosis in human HepG2 cells assessed as increase in cleaved PARP level at 30 to 100 uM incubated for 48 hrs by Western blot analysis. It counts as functional, cell-based. The essentials: (§3)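 HepG2 cells treated 48 h. Lysates in RIPA buffer with protease/phosphatase inhibitors; 25 μg protein run on SDS-PAGE, transferred to PVDF, blocked in 5% milk/TBST, primary antibodies overnight at 4°C (caspase-3, cleaved caspase-3, cleaved PARP), HRP secondary 1 h at room temperature, ECL detection; densitometry quantified.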

For assay [7], the system named is HepG2. In words: Induction of apoptosis in human HepG2 cells assessed as increase in cleaved caspase-3 level at 30 to 100 uM incubated for 48 hrs by Western blot analysis. It counts as functional, cell-based. The method, boiled down: as §3
For a further assay, the system named is MCF7. Briefly: Cytotoxicity in human MCF7 cells assessed as reduction in cell viability incubated for 48 hrs by MTT assay. The format is functional, cell-based. Particulars: MCF7, 48 h. The essentials:
as §2
A general note: Tetrazolium assays rely on reduction of a dye to a coloured formazan, in cell work by metabolically active cells.

Assay [8] deals with T1, Cell division cycle protein 20 homolog. Briefly: Inhibition of CDC20 in human HepG2 cells assessed as increase in Bim protein levels at 100 uM incubated for 48 hrs by Western blot Analysis. The format is cell-based. The essentials: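 HepG2 lysates in RIPA buffer with protease/phosphatase inhibitors; 25 μg protein by SDS-PAGE/PVDF, blocked in 5% milk/TBST, primary antibodies overnight at 4°C (Cyclin A2, Cyclin B1, Bim, Aurora A, Skp2), HRP secondary 1 h at room temperature, ECL; bands quantified by densitometry.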

Assay [9] deals with HepG2. Briefly: Cytotoxicity in human HepG2 cells assessed as reduction in cell viability incubated for 48 hrs by MTT assay. The format is functional, cell-based. Particulars: HepG2, 48 h. The essentials: as §2
In assay [10] the test system is HepG2. In words: Inhibition of mitotic exit in human HepG2 cells assessed as increase in nuclear phosphohistone H3 levels at 10 to 100 uM incubated for 48 hrs by relative to control.
For another assay, the system named is A549. Briefly: Cytotoxicity in human A549 cells assessed as reduction in cell viability incubated for 48 hrs by MTT assay. The format is functional, cell-based. Particulars: A549, 48 h. The essentials:
as §2

In assay [11] the test system is HepG2. In words: Induction of apoptosis in human HepG2 cells assessed as necrotic cells level at 100 uM incubated for 24 hrs by Annexin V-FITC/PI staining based flow cytometry (reference value: 1.48%). It counts as functional.
The subject of another assay is A-375. In words: Cytotoxicity in human A375 cells assessed as reduction in cell viability incubated for 48 hrs by MTT assay. It counts as functional, cell-based. Particulars: A-375, 48 h. The essentials: as §2
In assay [12] the test system is HepG2. In words: Induction of apoptosis in human HepG2 cells assessed as viable cells level at 100 uM incubated for 24 hrs by Annexin V-FITC/PI staining based flow cytometry (reference value: 89.38%). It counts as functional.
The subject of the next assay is HeLa. Briefly: Cytotoxicity in human HeLa cells assessed as reduction in cell viability incubated for 48 hrs by MTT assay. The format is functional, cell-based. The essentials:
as §2

In assay [13] the test system is HepG2. In words: Induction of apoptosis in human HepG2 cells assessed as early apoptotic cells level at 300 uM incubated for 24 hrs by Annexin V-FITC/PI staining based flow cytometry (reference value: 4.02%). The format is functional.
In the next assay the test system is OVCAR-3. Briefly: Cytotoxicity in human OVCAR3 cells assessed as reduction in cell viability incubated for 48 hrs by MTT assay. It counts as functional, cell-based. Particulars: OVCAR-3, 48 h. The essentials: as §2
The subject of assay [14] is HepG2. In words: Induction of apoptosis in human HepG2 cells assessed as late apoptotic cells level at 300 uM incubated for 24 hrs by Annexin V-FITC/PI staining based flow cytometry (reference value: 5.12%). It counts as functional.
Assay [15] relates to HepG2. In words: Induction of apoptosis in human HepG2 cells assessed as late apoptotic cells level at 100 uM incubated for 24 hrs by Annexin V-FITC/PI staining based flow cytometry (reference value: 5.12%). The format is functional.
Assay [16] relates to HepG2. In words: Induction of apoptosis in human HepG2 cells assessed as increase in cleaved PARP level at 0.03 to 0.3 uM incubated for 48 hrs by Western blot analysis. It counts as functional, cell-based. The essentials: as §3
The subject of assay [17] is HepG2. In words: Inhibition of cell invasion in human HepG2 cells assessed as retardation of cell penetration through matrigel-coated membranes at 0.3 uM incubated for 48 hrs. The format is functional, cell-based. The method, boiled down:
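HepG2 cells treated with compound or DMSO seeded in upper Transwell chamber in serum-free medium with Matrigel; complete medium in lower chamber. After 48 h at 37°C, 5% CO₂, invaded cells crystal-violet stained and photographed.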

For assay [18], the target named is T2, Tubulin (Homo sapiens) (UniProt P68371+Q9H4B7+P0DPH7+P68366+Q13509+Q71U36+P04350+Q3ZCM7+P07437+P68363+Q9BQE3+Q6PEY2+Q13885+Q9BVA1+Q9BUF5). Briefly: Inhibition of tubulin polymerization in human HepG2 cells assessed as condensed chromosome formation at 0.3 uM incubated for 48 hrs by immunofluorescent staining. The format is cell-based. The method, boiled down: (§4)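 HepG2 treated 48 h (vehicle 0.1% DMSO; 0.3 μM paclitaxel reference). Fixed in formaldehyde, permeabilized with Triton X-100, BSA-blocked, anti-α-tubulin overnight at 4°C, fluorescent secondary, DAPI counterstain; imaged for microtubule network and chromosome morphology.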

For assay [19], the system named is HepG2. In words: Inhibition of mitotic exit in human HepG2 cells assessed as increase in nuclear phosphohistone H3 levels at 0.03 to 0.3 uM incubated for 48 hrs by Western blot analysis relative to control. It counts as functional, cell-based.
Assay [20] relates to HepG2. Briefly: Inhibition of cell migration in human HepG2 cells incubated for 48 hrs by wound healing assay. It counts as functional, cell-based. The method, boiled down: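 HepG2 seeded at 15×10⁴/well in triplicate overnight. Confluent monolayers scratched with a pipette tip, PBS-washed, medium with 0.3 μM compound added. Wounds photographed at 0, 24, 48, 72 h; wound area measured by image analysis. At least two separate experiments.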

For assay [21], the system named is HepG2. In words: Induction of apoptosis in human HepG2 cells assessed as necrotic cells level at 0.3 uM incubated for 24 hrs by Annexin V-FITC/PI staining based flow cytometry (reference value: 1.48%). The format is functional.
The target of assay [22] is T2, Tubulin (Homo sapiens). In words: Inhibition of tubulin polymerization in human HepG2 cells assessed as disruption of microtubule organization in cytosol at 0.3 uM incubated for 48 hrs by immunofluorescent staining. The format is cell-based. The essentials:
as §4

Assay [23] relates to HepG2. Briefly: Induction of apoptosis in human HepG2 cells assessed as increase in cleaved caspase-3 level at 0.03 to 0.3 uM incubated for 48 hrs by Western blot analysis. It counts as functional, cell-based. The method, boiled down: as §3
Assay [24] deals with HepG2. In words: Induction of apoptosis in human HepG2 cells assessed as early apoptotic cells level at 0.3 uM incubated for 24 hrs by Annexin V-FITC/PI staining based flow cytometry (reference value: 4.02%). It counts as functional.
The target in the next assay is Tubulin (Sus scrofa) (UniProt P02554+P02550). Briefly: Inhibition of porcine brain tubulin polymerization assessed as reduction in rate and extent of tubulin assembly measured at 37 degC every 30 secs for 60 mins by fluorescence based assay.
Assay [25] concerns HepG2. In words: Induction of apoptosis in human HepG2 cells assessed as late apoptotic cells level at 0.3 uM incubated for 24 hrs by Annexin V-FITC/PI staining based flow cytometry (reference value: 5.12%). It counts as functional.
Assay [26] concerns HepG2. Briefly: Inhibition of mitotic exit in human HepG2 cells assessed as increase in nuclear phosphohistone H3 levels at 100 uM incubated for 48 hrs by immunofluorescence assay relative to control. The format is functional. More on the design: scale not given: the % may be the effect or the level left. The method, boiled down: as §1
Assay [27] deals with HepG2. In words: Induction of apoptosis in human HepG2 cells assessed as viable cells level at 0.3 uM incubated for 24 hrs by Annexin V-FITC/PI staining based flow cytometry (reference value: 89.38%). It counts as functional.

Calls of active or inactive are those of the source. The calls are words filed in the database; no cut-off is given here. Bounds are passed on as bounds.

T1 sequence (Q12834 whole entry): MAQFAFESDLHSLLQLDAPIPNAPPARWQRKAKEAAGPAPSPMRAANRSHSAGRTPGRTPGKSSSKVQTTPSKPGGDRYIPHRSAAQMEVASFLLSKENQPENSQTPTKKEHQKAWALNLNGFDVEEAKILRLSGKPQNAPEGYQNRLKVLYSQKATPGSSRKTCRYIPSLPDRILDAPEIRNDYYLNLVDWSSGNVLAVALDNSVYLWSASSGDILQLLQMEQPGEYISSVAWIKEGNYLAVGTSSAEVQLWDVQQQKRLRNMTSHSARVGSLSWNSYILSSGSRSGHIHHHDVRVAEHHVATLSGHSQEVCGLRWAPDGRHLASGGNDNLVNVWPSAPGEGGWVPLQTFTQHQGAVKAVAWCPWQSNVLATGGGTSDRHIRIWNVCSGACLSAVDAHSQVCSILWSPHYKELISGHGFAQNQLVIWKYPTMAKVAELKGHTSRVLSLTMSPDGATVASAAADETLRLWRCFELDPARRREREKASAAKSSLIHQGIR
Tubulin (Sus scrofa), sequence (P02550 whole entry, looked up): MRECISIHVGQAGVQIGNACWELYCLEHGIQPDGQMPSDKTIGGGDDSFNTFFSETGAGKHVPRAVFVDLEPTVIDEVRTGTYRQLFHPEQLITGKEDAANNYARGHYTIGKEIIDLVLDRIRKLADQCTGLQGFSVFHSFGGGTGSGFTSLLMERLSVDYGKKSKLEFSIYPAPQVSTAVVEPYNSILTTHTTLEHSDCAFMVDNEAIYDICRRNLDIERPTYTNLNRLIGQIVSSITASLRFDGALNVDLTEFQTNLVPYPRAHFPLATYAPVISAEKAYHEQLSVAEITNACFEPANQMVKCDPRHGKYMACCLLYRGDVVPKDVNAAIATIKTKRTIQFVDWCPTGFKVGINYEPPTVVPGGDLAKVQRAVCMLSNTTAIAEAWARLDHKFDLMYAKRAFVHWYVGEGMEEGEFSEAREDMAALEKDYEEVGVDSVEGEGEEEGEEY
Tubulin (Sus scrofa), sequence (P02554 whole entry, looked up): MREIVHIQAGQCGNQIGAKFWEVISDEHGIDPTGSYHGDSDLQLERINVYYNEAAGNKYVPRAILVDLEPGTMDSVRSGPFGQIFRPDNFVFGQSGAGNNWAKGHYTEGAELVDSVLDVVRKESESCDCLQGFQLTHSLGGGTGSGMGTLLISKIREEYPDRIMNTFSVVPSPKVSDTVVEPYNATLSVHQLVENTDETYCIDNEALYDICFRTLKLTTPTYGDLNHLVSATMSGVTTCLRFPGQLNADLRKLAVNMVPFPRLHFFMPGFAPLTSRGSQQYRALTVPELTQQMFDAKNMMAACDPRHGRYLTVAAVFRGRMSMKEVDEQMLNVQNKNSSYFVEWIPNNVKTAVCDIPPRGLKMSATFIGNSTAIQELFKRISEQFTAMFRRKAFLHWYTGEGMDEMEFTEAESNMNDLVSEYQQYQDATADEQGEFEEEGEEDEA

`Cc1ncc([N+](=O)[O-])n1CCOC(=O)NC(Nc1ncccn1)C(Cl)(Cl)Cl` (stereo not drawn): the Activity result in the assay on HepG2 [1] was “Dose-dependent effect”; in the assay with HepG2 [2] it was 7.85%; in the assay on HepG2 [3], 0.73%; with HepG2 [5], 6.82%; in the assay with HepG2 [11] it was 2.39%; with HepG2 [12], 82.91%. The Activity in the assay on HepG2 [13] came to 62.43%; in the assay on HepG2 [14], 30.02%; in the assay on HepG2 [15], 6.85%. The IC50 was > 300000 nM in the assay with Caov-3 cell line; > 300000 nM in the assay on MCF7; > 300000 nM with HepG2 [9]; > 300000 nM in the assay with A549; 193000 nM in the assay on A-375; 221000 nM in the assay on HeLa. Besides, in the assay on OVCAR-3, the IC50 was > 300000 nM. Moreover, binding in [4] was characterised by a dissociation constant (Kd) of 123000 nM. For the same compound, the outcome in the assay on HepG2 [6] and with HepG2 [7] was Active. For the same compound, the inhibition entry in [8] was “Active”. Moreover, in the assay with HepG2 [10], the “fold change (FC)” value was 2.2.

For `Nc1nc(F)nc2c1ncn2C(NC(=O)OCCN1CCOCC1)C(Cl)(Cl)Cl` (stereo not drawn), the Activity result is “Dose-dependent effect” in the assay on HepG2 [1]; 0.24% in the assay with HepG2 [21]; 37.35% in the assay on HepG2 [24]; 4.71% in the assay with HepG2 [25]; 10% with HepG2 [26]; 57.7% in the assay on HepG2 [27]. The outcome in the assay on HepG2 [16], with HepG2 [19] and with HepG2 [23] was Active. Further, the IC50 amounted to 1500 nM in the assay with Caov-3 cell line; 200 nM with MCF7; 600 nM with HepG2 [9]; 1500 nM with A549; 700 nM in the assay with A-375; 300 nM in the assay on HeLa. Besides, in the assay with OVCAR-3, the IC50 was 1700 nM. For the same compound, the inhibition entry with HepG2 [17], on Tubulin (Homo sapiens) [18] and on Tubulin (Homo sapiens) [22] was “Active” in each case. The same compound yielded a Kd in assay [4] of 119000 nM. Further, the inhibition entry in the assay with HepG2 [20] and on Tubulin (Sus scrofa) was “Dose-dependent effect” in each case.
